Reference: ChEMBL document CHEMBL3046072, “Plant P5C reductase as a new target for aminomethylenebisphosphonates” (J Agric Food Chem, 2007)

Target: T1, Pyrroline-5-carboxylate reductase (Arabidopsis thaliana, UniProt P54904)
T1 sequence (P54904 whole entry): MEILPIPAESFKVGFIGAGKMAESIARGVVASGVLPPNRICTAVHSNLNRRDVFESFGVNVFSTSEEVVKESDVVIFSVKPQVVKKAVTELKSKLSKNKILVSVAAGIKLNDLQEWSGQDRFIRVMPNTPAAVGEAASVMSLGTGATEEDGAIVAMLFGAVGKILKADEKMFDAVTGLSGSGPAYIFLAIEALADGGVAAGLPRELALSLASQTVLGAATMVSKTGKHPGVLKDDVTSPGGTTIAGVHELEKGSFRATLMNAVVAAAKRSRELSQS
Assay: Inhibition of Arabidopsis thaliana P5C reductase catalytic activity
Conditions: read-out: I50
In short: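 P5C reductase partially purified from A. thaliana Columbia suspension-cultured cells by ammonium sulfate cut and two DEAE-Sephacel steps. Assay at 35 °C: 100 mM Tris-HCl pH 8.0, 0.1 mM MgCl2, 2 mM DL-P5C, 0.25 mM NADH. Read as NADH oxidation at 340 nm, or as P5C loss by ninhydrin at 535 nm. Inhibitor neutralised to pH 7.4, tested over 0.010–5 mM. I50 from regression of % control activity versus log concentration.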

With `O=P(O)(O)C(Nc1cc(Cl)cc(Cl)c1)P(=O)(O)O` [(3,5-DICHLOROPHENYLAMINO)METHYLENEDIPHOSPHONIC ACID] the IC50 was 77 µM.
